Values after ≈ are worked out from the molar mass of the structure shown. Active and inactive are the calls of the source. The rule behind the calls is not given here.
Tests used:
[1] = tested on: Human betaherpesvirus 5; assay: Inhibition of HCMV UL54 expressed in baculovirus interaction with UL44 expressed in baculovirus after 1 hr by ELISA
Summary of the method: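 Plates coated with […] purified baculovirus-expressed HCMV UL54, then blocked with 2% BSA/PBS for 1 h. Purified UL44 ([…]) carrying a C-terminal EEF tag was added with compound or DMSO (1% final) for 1 h at 37 °C. Detection used MAb YL1/2 (1 h, 37 °C), then HRP anti-rat antibody and TMB, read at 450 nm. Compounds were tested up to 200 μM.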

[2] = tested on: Liver microsome; assay: Metabolic stability in human liver microsomes after 30 mins by HPLC-MS/MS analysis; type: ADME; details: 0.5 h
[3] = Inhibition of Influenza A virus GST-tagged PB1 (1 to 25) expressed in Escherichia coli binding to Influenza A virus 6His-tagged PA (239 to 716) expressed in Escherichia coli BL21(DE3) by ELISA
Summary of the method: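 Plates coated with 400 ng purified E. coli-expressed 6His-PA(239-716) for 3 h at 37 °C, then blocked with 2% BSA/PBS for 1 h at 37 °C. GST-PB1(1-25) (200 ng; GST alone as control) was added with compound at 10, 50, 100 or 200 μM and incubated overnight at room temperature. Detection used HRP anti-GST mAb (1:3000) and TMB at 450 nm, with DMSO set as 100%. IC50 is mean ± SD, ≥3 experiments in duplicate.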

[4] = Inhibition of Influenza A virus RdRP infected in human HEK293T cells after 24 hrs by dual luciferase reporter gene assay; type: cell-based; details: HEK-293T
Summary of the method: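 HEK 293T cells (10^5 per well) were transfected 24 h after seeding with PB1, PB2, PA and NP plasmids (100 ng each), a pol I firefly luciferase reporter (50 ng) and pRL-SV40 Renilla (50 ng), with compound or DMSO. Medium was replaced with compound-containing DMEM at 4 h. Dual luciferase was read at 24 h post-transfection, with DMSO set as 100%. EC50 is mean ± SD, ≥3 experiments in duplicate.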

[5] = tested on: Influenza A virus; assay: Inhibition of Influenza A virus A/PR/8/34 infected in MDCK cells after 48 hrs by plaque reduction assay; type: functional, organism-based; details: A/PR/8/34, MDCK
Summary of the method: (§1)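 Confluent MDCK monolayers in 12-well plates were infected with about 40 PFU/well in DMEM with 1 µg/ml TPCK-trypsin and 0.14% BSA, with compound or DMSO, for 1 h at 37 °C. Overlay was serum-free medium with trypsin, BSA, 1.2% Avicel and compound. After 48 h, cells were fixed with 4% formaldehyde, stained with 0.1% toluidine blue and plaques counted, with DMSO set as 100%. EC50 is mean ± SD, ≥3 experiments in duplicate.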

[6] = Cytotoxicity against human HEK293T cells after 24 hrs by MTT assay; type: cell-based, HEK-293T
Summary of the method: (§2)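 MTT assay. HEK 293T or MDCK cells (2×10^4 per well) were cultured at 37 °C in DMEM with serially diluted compounds (250 to 1.9 μM), for 24 h (293T) or 48 h (MDCK). MTT (5 mg/ml stock) was then added for 4 h, cells were lysed and incubated 3 h more, and absorbance was read at 620 nm. CC50 is the concentration cutting viability 50%, mean ± SD of ≥3 independent experiments in duplicate.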

[7] = Cytotoxicity against MDCK cells after 48 hrs by MTT assay; type: cell-based, Canis lupus familiaris; details: dog; summary of the method: as §2
[8] = Inhibition of Influenza A virus (A/Solomon Islands/3/2006(H1N1)) infected in MDCK cells after 48 hrs by plaque reduction assay; type: functional, cell-based; summary of the method: as §1
[9] = tested on: Influenza A virus; assay: Inhibition of Influenza A virus A/Padova/30/11(H1N1) infected in MDCK cells after 48 hrs by plaque reduction assay; type: functional, organism-based; summary of the method: as §1
[10] = Inhibition of Influenza A virus (A/Parma/24/2009(H1N1)) infected in MDCK cells after 48 hrs by plaque reduction assay; type: functional, cell-based; summary of the method: as §1
[11] = tested on: Influenza A virus; assay: Inhibition of Influenza A virus A/[…]/67/05(H3N2) infected in MDCK cells after 48 hrs by plaque reduction assay; type: functional, organism-based; summary of the method: as §1
[12] = tested on: Influenza B virus; assay: Inhibition of Influenza B virus (B/Lee/40) infected in MDCK cells after 48 hrs by plaque reduction assay; type: functional, organism-based; details: B/Lee/1940, MDCK; summary of the method: as §1
[13] = tested on: Influenza B virus; assay: Inhibition of Influenza B virus (B/Malaysia/2506/2004) infected in MDCK cells after 48 hrs by plaque reduction assay; type: functional, cell-based; details: B/Malaysia/2506/2004, MDCK; summary of the method: as §1
[14] = Solubility of the compound in D2O at 25 degC after 24 hrs by NMR analysis; type: physicochemical
[15] = Permeability of the compound by PAMPA; type: physicochemical
[16] = Metabolic stability in human liver microsomes assessed as compound remaining after 30 mins by HPLC-MS/MS analysis; type: ADME; details: read-out: Stability

Structure (SMILES)	inhibition activity call (active/not active) [1]	Stability [2]	IC50 [3]	EC50 [4]	EC50 [5]	CC50 at 24 h [6]	CC50 at 48 h [7]	EC50 [8]	EC50 [9]	EC50 [10]	EC50 [11]	EC50 [12]	EC50 [13]	solubility at 24 h [14]	permeability [15]	inhibition [1]	IC50 [4]	remaining at 0.5 h [16]
Cn1c(=O)cc2c3c(c(N4CCCCC4)ccc31)C(=O)c1ccccc1-2	Active																	
NC(=O)c1c(NC(=O)c2nc3nc(-c4ccccc4)cc(C(F)(F)F)n3n2)sc2c1CCCC2	inactive	Stable	7.5 µM	9.2 µM	23.7 µM	> 250 µM	> 250 µM	23.3 µM	20.6 µM	22.9 µM	20 µM	33.5 µM	25.9 µM	2.4 µg/mL (≈ 4.93 µM)	permeable			
CCC(C)NC(=O)c1ccccc1NC(=O)c1ccc(C)c(S(=O)(=O)Nc2cccc(NC(=O)c3ccccc3)c2)c1 (stereo unspecified)			> 200 µM	> 100 µM	> 100 µM	> 250 µM	> 250 µM											
NC(=O)c1c(NC(=O)c2cnn3c(C(F)F)cc(-c4ccccc4)nc23)sc2c1CCC2				29.5 µM	75.5 µM	> 250 µM	> 250 µM	> 100 µM	> 100 µM	95.5 µM	> 100 µM	> 100 µM	> 100 µM			inactive	31.4 µM	37%
CCC(C)NC(=O)c1ccccc1NC(=O)c1cccc(S(=O)(=O)Nc2ccccc2)c1 (stereo unspecified)	inactive		9.2 µM	17.2 µM	30.5 µM	> 250 µM	> 250 µM	22.5 µM	37.6 µM	43 µM	23.5 µM	25.5 µM	26.3 µM	1 µg/mL (≈ 2.21 µM)	permeable			50%
Cc1ccc(C)c(NS(=O)(=O)c2cc(C(=O)Nc3ccccc3C(=O)Nc3ccccc3)ccc2C)c1			91.9 µM	> 100 µM	24.7 µM	> 250 µM	70.3 µM											
CCC(C)NC(=O)c1ccccc1NC(=O)c1cccc(S(=O)(=O)Nc2cc(C)ccc2C)c1 (stereo unspecified)	inactive		84 µM	25.7 µM	35.2 µM	> 250 µM	> 250 µM	16.5 µM	16.7 µM	22.1 µM	10.8 µM	15.5 µM	19.8 µM					
O=C(Nc1ccccc1Cl)c1ccc2c(c1)C1C3CCC(C3)C1C(c1ccccc1)N2 (stereo unspecified)			> 200 µM	> 100 µM	> 100 µM	> 250 µM	> 250 µM											
NC(=O)c1c(NC(=O)c2cnn3c(C(F)F)cc(-c4ccccc4)nc23)sc2c1CCCC2			91.2 µM	94.2 µM	66 µM	> 250 µM	> 250 µM											
CCC(C)NC(=O)c1ccccc1NC(=O)c1cccc(S(=O)(=O)Nc2ccc(O)cc2)c1 (stereo unspecified)			> 200 µM	82.6 µM	> 100 µM	> 250 µM	> 250 µM											
NC(=O)c1ncn([C@@H]2O[C@H](CO)[C@@H](O)[C@H]2O)n1 [RIBAVIRIN]				24.9 µM	15.6 µM	> 250 µM	> 250 µM											
NC(=O)c1c(NC(=O)c2cccnc2)sc2c1CCCC2			> 200 µM			> 250 µM	45.2 µM											
NC(=O)c1c(NC(=O)c2cnn3c(C(F)(F)F)cc(-c4ccccc4)nc23)sc2c1CCC2			44.8 µM	27.5 µM	57 µM	> 250 µM	> 250 µM											
O=C(Nc1cnn(C23CC4CC(CC(C4)C2)C3)c1)c1cnn2c1NC(c1ccccc1)CC2C(F)(F)F (stereo unspecified)			> 200 µM			30.1 µM	20.2 µM											
O=C(Nc1ccc2c(c1)CCC2)c1cnn2c(C(F)(F)F)cc(-c3cccs3)nc12			35.1 µM			12.4 µM	18.3 µM											
COC(=O)C1=C(N)N(c2cccc(Cl)c2C)C2=C(C(=O)CCC2)C1c1ccc2c(c1)OCO2 (stereo unspecified)			30.4 µM	18.5 µM														
Cc1ccc(-c2cc(C(F)(F)F)n3ncc(C(=O)Nc4sc5c(c4C(N)=O)CCCC5)c3n2)cc1			43 µM	63 µM	101 µM	> 250 µM	> 250 µM											
COc1ccc(-c2cc(C(F)(F)F)n3ncc(C(=O)Nc4sc5c(c4C(N)=O)CCCC5)c3n2)cc1			135 µM			40.4 µM	51.3 µM											
NC(=O)c1c(NC(=O)c2cnn3c(C(F)(F)F)cc(-c4ccccc4)nc23)sc2c1CCCC2			120 µM	70.5 µM	> 100 µM	> 250 µM	> 250 µM											
CCC(C)NC(=O)c1ccccc1NC(=O)c1ccc(C)c(S(=O)(=O)Nc2cc(C)ccc2C)c1 (stereo unspecified)	inactive		30.5 µM	45.9 µM	18.7 µM	> 250 µM	> 250 µM	17.5 µM	22.6 µM	25 µM	15.9 µM	21.8 µM	29.6 µM					
